From ChEMBL document CHEMBL2150861, “Fibrate-derived N-(methylsulfonyl)amides with antagonistic properties on PPARα” (Eur J Med Chem, 2012)
pEC50, pIC50: −log10 of the molar value. Calls of active or inactive are those of the source. The calls are words filed in the database; no cut-off is given here.

Tests used:
[1] = target: T1, Peroxisome proliferator-activated receptor alpha (Homo sapiens) (UniProt Q07869); assay: Transactivation of PPARalpha expressed in HEK293A cells co-expressing GAL4 at 150 uM after 16 to 18 hrs by luciferase reporter gene assay relative to control; assay type: cell-based; conditions: HEK293-A
T1 sequence (whole entry): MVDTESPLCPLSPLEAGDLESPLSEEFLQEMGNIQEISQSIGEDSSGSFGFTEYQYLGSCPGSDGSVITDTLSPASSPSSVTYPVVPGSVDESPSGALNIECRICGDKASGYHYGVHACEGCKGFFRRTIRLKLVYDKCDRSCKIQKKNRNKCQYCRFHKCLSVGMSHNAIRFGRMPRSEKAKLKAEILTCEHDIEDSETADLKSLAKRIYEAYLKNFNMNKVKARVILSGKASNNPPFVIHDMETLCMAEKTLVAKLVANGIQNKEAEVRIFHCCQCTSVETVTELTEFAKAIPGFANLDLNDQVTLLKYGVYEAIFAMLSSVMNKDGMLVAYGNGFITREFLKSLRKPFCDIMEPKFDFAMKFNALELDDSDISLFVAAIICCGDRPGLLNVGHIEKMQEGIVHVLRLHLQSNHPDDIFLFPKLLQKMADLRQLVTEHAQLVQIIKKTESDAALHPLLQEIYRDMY
Method in brief: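 Single-concentration agonist-mode transactivation: GAL4–PPARα or GAL4–PPARγ chimera, calcium-phosphate transfected into HEK293A cells with reporter, renilla and pGEM plasmids. […] Firefly luciferase read after 16–18 h. Values are ± SEM.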

[2] = target: T1, Peroxisome proliferator-activated receptor alpha (Homo sapiens); assay: Antagonist activity at PPARalpha expressed in HEK293A cells co-expressing GAL4 assessed as inhibition of GW7647-induced transactivation activity at 1 to 150 uM after 16 to 18 hrs by luciferase reporter gene assay; assay type: functional, cell-based; conditions: HEK293-A
Method in brief: (§1)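 GAL4–PPARα chimera in HEK293A cells grown to 70–80% confluency over 16 h, then switched to serum-free medium. Cells co-transfected by calcium phosphate with reporter, renilla, pGEM and receptor plasmids. […] Firefly luciferase read after 16–18 h. Five concentrations, 1–150 µM, at least three separate experiments, IC50 ± SEM.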

[3] = target: T2, Peroxisome proliferator-activated receptor alpha (Homo sapiens, UniProt Q07869); assay: Transactivation of PPARalpha expressed in HEK293A cells co-expressing GAL4 after 16 to 18 hrs by luciferase reporter gene assay; assay type: cell-based, HEK293-A
T2 sequence (Q07869 whole entry): T1 sequence (whole entry)
Method in brief: (§2)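 HEK293A cells cultured to 70–80% confluency, moved to serum-free medium, then calcium-phosphate co-transfected with GAL4–PPARα, luciferase reporter, renilla and pGEM plasmids. Compounds added 6 h after transfection and run in agonist mode. Firefly luciferase activity measured after 16–18 h. Five concentrations from 1 to 150 µM, at least three separate experiments, EC50 ± SEM.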

[4] = target: T1, Peroxisome proliferator-activated receptor alpha (Homo sapiens); assay: Binding affinity to PPARalpha LBD at 100 uM after 2 hrs by TR-FRET analysis
Method in brief: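 After 2 h incubation, excitation at 340 nm and emission at 520 and 495 nm. The 520/495 ratio is normalized to clofibric acid as 100%.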

[5] = target: T3, Peroxisome proliferator-activated receptor gamma (Homo sapiens) (UniProt P37231); assay: Transactivation of PPARgamma expressed in HEK293A cells co-expressing GAL4 at the concentration corresponding to IC50 or EC50 on PPARalpha after 16 to 18 hrs by luciferase reporter gene assay; conditions: HEK293-A
T3 sequence (whole entry): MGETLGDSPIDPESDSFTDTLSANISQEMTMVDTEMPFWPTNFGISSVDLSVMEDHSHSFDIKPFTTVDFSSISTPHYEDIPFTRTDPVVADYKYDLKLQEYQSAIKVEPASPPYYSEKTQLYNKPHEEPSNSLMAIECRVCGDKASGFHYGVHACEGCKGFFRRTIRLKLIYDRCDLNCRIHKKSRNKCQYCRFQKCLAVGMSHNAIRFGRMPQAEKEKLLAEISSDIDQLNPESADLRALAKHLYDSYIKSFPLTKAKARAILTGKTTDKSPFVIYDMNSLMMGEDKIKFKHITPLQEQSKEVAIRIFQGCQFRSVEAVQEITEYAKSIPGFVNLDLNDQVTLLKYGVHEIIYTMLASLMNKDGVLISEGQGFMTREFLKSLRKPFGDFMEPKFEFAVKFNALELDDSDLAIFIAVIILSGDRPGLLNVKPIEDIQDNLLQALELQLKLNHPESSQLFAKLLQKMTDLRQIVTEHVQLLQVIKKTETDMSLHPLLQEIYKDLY

[6] = target: T1, Peroxisome proliferator-activated receptor alpha (Homo sapiens); assay: (§3) Antagonist activity at PPARalpha expressed in HEK293 cells co-expressing GAL4 assessed as inhibition of GW7647-induced transactivation activity after 16 to 18 hrs by luciferase reporter gene assay; assay type: functional, cell-based; method in brief: as §1
[7] = target: T2, Peroxisome proliferator-activated receptor alpha; assay: as §3; assay type: functional, cell-based; method in brief: as §1
[8] = target: T1, Peroxisome proliferator-activated receptor alpha (Homo sapiens); assay: Transactivation of PPARalpha expressed in HEK293A cells co-expressing GAL4 at 1 to 150 uM after 16 to 18 hrs by luciferase reporter gene assay; assay type: cell-based; conditions: HEK293-A; method in brief: as §2
[9] = target: T2, Peroxisome proliferator-activated receptor alpha; assay: Binding affinity to PPARalpha LBD after 2 hrs by TR-FRET analysis
Method in brief: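 TR-FRET competitive binding to PPARα LBD. Five concentrations, three independent experiments. After 2 h incubation, excitation at 340 nm, emission at 520 nm (fluorescein acceptor) and 495 nm (terbium donor). Ratio 520/495 used to derive IC50.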

[10] = target: T3, Peroxisome proliferator-activated receptor gamma (Homo sapiens); assay: Antagonist activity at PPARgamma expressed in HEK293A cells co-expressing GAL4 after 16 to 18 hrs by luciferase reporter gene assay; assay type: functional, cell-based; conditions: HEK293-A

Structure (SMILES) | fold change (FC) [1] | inhibition [2] | pEC50 [3] | Activity [4] | Activity [5] | inhibition [6] | pIC50 [7] | Activity [8] | pIC50 [9] | inhibition [10]
CC(C)(Oc1ccc(Cl)cc1)C(=O)O | 1.6 | inactive | – | – | – | – | – | – | – | –
CC(C)(Oc1ccc(Cl)cc1)C(=O)NS(C)(=O)=O | 1.7 | inactive | 4.97 | 121% | Active | – | – | – | – | –
CC(C)(Oc1ccc(CCNC(=O)c2ccc(Cl)cc2)cc1)C(=O)NS(C)(=O)=O | 0.44 | – | – | Active | Active | Dose-dependent effect | 4.16 | inactive | – | –
CC(C)C(Sc1nc2cc(Cl)ccc2s1)C(=O)NS(C)(=O)=O (stereo unspecified) | 0.47 | – | – | Active | Active | – | 4.33 | inactive | – | –
Cc1ccc(C)c(OCCCC(C)(C)C(=O)NS(C)(=O)=O)c1 | 1.55 | inactive | 5.15 | 118% | Active | – | – | – | – | –
CCCCC(Sc1nc2cc(Cl)ccc2s1)C(=O)NS(C)(=O)=O (stereo unspecified) | 0.08 | – | – | 117% | – | Dose-dependent effect | 6.10 | inactive | 6.22 | –
CCCCCCC(Sc1nc2cc(Cl)ccc2s1)C(=O)NS(C)(=O)=O (stereo unspecified) | 0.04 | – | – | Active | – | – | 5.29 | inactive | – | Active
CCCC(Sc1nc2cc(Cl)ccc2s1)C(=O)NS(C)(=O)=O (stereo unspecified) | 0.28 | – | – | 80.9% | Active | – | 6.22 | inactive | 6.05 | –
CCCC(Sc1nc2ccc(OCC)cc2s1)C(=O)NS(C)(=O)=O (stereo unspecified) | 0.36 | – | – | 137% | Active | – | 5.05 | inactive | 6.32 | –
CS(=O)(=O)NC(=O)C(Sc1nc2cc(Cl)ccc2s1)c1ccccc1 (stereo unspecified) | 0.07 | – | – | 95.3% | – | – | 6.05 | inactive | 6.02 | Active
CCOc1ccc2nc(SC(C)C(=O)NS(C)(=O)=O)sc2c1 (stereo unspecified) | 1.84 | inactive | 5.80 | Active | Active | – | – | – | – | –
CC(C)(Oc1ccc(C(=O)c2ccc(Cl)cc2)cc1)C(=O)NS(C)(=O)=O | 1.1 | inactive | – | 128% | – | – | – | inactive | – | –
